Reference: ChEMBL document CHEMBL1140488, “Influence of 6 or 8-substitution on the antiviral activity of 3-phenethylthiomethylimidazo[1,2-a]pyridine against human cytomegalovirus (HCMV) and varicella-zoster virus (VZV)” (Bioorg Med Chem, 2007)
Converted amounts (≈) assume the structure as drawn.

Key:
[1] = Cytotoxicity against HEL cells assessed as alteration in cell morphology after 3 days; format: cell-based; settings: human
Outline: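 HEL cell cultures exposed to compound were inspected by microscope for altered morphology. MCC is the minimum concentration causing a microscopically detectable alteration of cell morphology.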

Human alphaherpesvirus 3 [2] = experiment: Antiviral activity against TK- VZV 07/1 in HEL cells assessed as reduction of virus plaque formation; format: functional, organism-based; settings: Human alphaherpesvirus 3, 07/1, HEL
[3] = Cytotoxicity against HEL cells assessed as reduction of cell growth after 3 days; format: cell-based; settings: human
Outline: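 HEL cell suspensions were added to wells holding serial concentrations of compound and incubated 3 days at 37 °C in humidified CO2. Viable cells were then counted with a Coulter Counter. CC50 is the concentration reducing viable cell number by 50%.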

Human alphaherpesvirus 3 [4] = experiment: Antiviral activity against TK+ VZV OKA in HEL cells assessed as reduction of virus plaque formation; format: functional, organism-based; settings: Human alphaherpesvirus 3, OKA
Human betaherpesvirus 5 [5] = experiment: Antiviral activity against HCMV Davis in HEL cells assessed as reduction of virus plaque formation after 5 days; format: functional, organism-based; settings: Human betaherpesvirus 5, Davis, 120 h
Outline: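 Confluent human embryonic lung (HEL) cell monolayers in microtiter plates were inoculated with 100 PFU of HCMV (AD169 or Davis) and left 2 h for adsorption. Residual virus was then removed and compound was added at varying concentrations. Viral cytopathicity was read once it reached completion in untreated infected controls.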

Human betaherpesvirus 5 [6] = experiment: Antiviral activity against HCMV AD169 in HEL cells assessed as reduction of virus plaque formation after 5 days; format: functional, organism-based; settings: Human betaherpesvirus 5, AD169, HEL, 120 h
Outline: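 Confluent human embryonic lung (HEL) cell monolayers in microtiter plates were inoculated with 100 PFU of HCMV (AD169 or Davis) and left 2 h for adsorption. Residual virus was then removed and compound was added at varying concentrations. Viral cytopathicity was read once it reached completion in untreated infected controls. EC50 is the concentration inhibiting cytopathicity by 50%.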

Compound	MCC at 72 h [1]	EC50 (Human alphaherpesvirus 3 [2])	CC50 at 72 h [3]	EC50 (Human alphaherpesvirus 3 [4])	EC50 (Human betaherpesvirus 5 [5])	EC50 (Human betaherpesvirus 5 [6])
Cc1cc(-c2ccccc2O)cn2c(CSCCc3ccccc3)cnc12	100 µg/mL	> 20 µg/mL	> 50 µg/mL	> 20 µg/mL	> 100 µg/mL	> 100 µg/mL
Cc1cc(-c2cccc(O)c2)cn2c(CSCCc3ccccc3)cnc12	20 µg/mL	3.7 µg/mL (≈ 9.88 µM)	50 µg/mL (≈ 134 µM)	2.4 µg/mL (≈ 6.41 µM)	2.2 µg/mL (≈ 5.87 µM)	2.2 µg/mL (≈ 5.87 µM)
Cc1cc(-c2ccc(O)cc2)cn2c(CSCCc3ccccc3)cnc12	≥ 100 µg/mL	> 100 µg/mL	> 50 µg/mL	> 20 µg/mL	> 100 µg/mL	> 100 µg/mL
COc1cccc(-c2cc(C)c3ncc(CSCCc4ccccc4)n3c2)c1	20 µg/mL	> 4 µg/mL	36 µg/mL (≈ 92.7 µM)	> 4 µg/mL	2.5 µg/mL (≈ 6.43 µM)	2.2 µg/mL (≈ 5.66 µM)
COc1cccc(-c2cc(C)cn3c(CSCCc4ccccc4)cnc23)c1	100 µg/mL	10.3 µg/mL (≈ 26.5 µM)	> 50 µg/mL	8.3 µg/mL (≈ 21.4 µM)	10.9 µg/mL (≈ 28.1 µM)	10.9 µg/mL (≈ 28.1 µM)
Cc1cc(-c2cccc([N+](=O)[O-])c2)cn2c(CSCCc3ccccc3)cnc12	≥ 100 µg/mL	8.3 µg/mL (≈ 20.6 µM)	43 µg/mL (≈ 107 µM)	5.6 µg/mL (≈ 13.9 µM)	4 µg/mL (≈ 9.91 µM)	7.6 µg/mL (≈ 18.8 µM)
Cc1cc(-c2cccc([N+](=O)[O-])c2)c2ncc(CSCCc3ccccc3)n2c1	100 µg/mL	> 20 µg/mL	47 µg/mL (≈ 116 µM)	> 20 µg/mL	> 100 µg/mL	> 100 µg/mL
Cc1cc(-c2ccc(C#N)cc2)cn2c(CSCCc3ccccc3)cnc12	≥ 20 µg/mL	2 µg/mL (≈ 5.21 µM)	10.6 µg/mL (≈ 27.6 µM)	2.2 µg/mL (≈ 5.74 µM)	2.5 µg/mL (≈ 6.52 µM)	1.8 µg/mL (≈ 4.69 µM)
Cc1cc(-c2cccc(F)c2)c2ncc(CSCCc3ccccc3)n2c1	20 µg/mL	> 4 µg/mL	35 µg/mL (≈ 93 µM)	> 4 µg/mL	2.2 µg/mL (≈ 5.84 µM)	2.2 µg/mL (≈ 5.84 µM)
c1ccc(CCSCc2cnc3ccc(-c4ccccc4)cn23)cc1	4 µg/mL	> 0.8 µg/mL	9.9 µg/mL (≈ 28.7 µM)	0.74 µg/mL (≈ 2.15 µM)	> 0.8 µg/mL	> 0.8 µg/mL
Cc1cc(-c2ccccc2)c2ncc(CSCCc3ccccc3)n2c1	20 µg/mL	> 4 µg/mL	33 µg/mL (≈ 92 µM)	> 4 µg/mL	> 4 µg/mL	> 4 µg/mL
Cc1cc(-c2ccsc2)cn2c(CSCCc3ccccc3)cnc12	≥ 4 µg/mL	1.8 µg/mL (≈ 4.94 µM)	> 50 µg/mL	1.7 µg/mL (≈ 4.66 µM)	1.8 µg/mL (≈ 4.94 µM)	> 0.8 µg/mL
Cc1cc(-c2cccs2)cn2c(CSCCc3ccccc3)cnc12	20 µg/mL	> 4 µg/mL	32 µg/mL (≈ 87.8 µM)	4 µg/mL (≈ 11 µM)	2.2 µg/mL (≈ 6.04 µM)	2.2 µg/mL (≈ 6.04 µM)
Cc1cc(-c2cccs2)c2ncc(CSCCc3ccccc3)n2c1	100 µg/mL	4 µg/mL (≈ 11 µM)	> 50 µg/mL	7.8 µg/mL (≈ 21.4 µM)	2.2 µg/mL (≈ 6.04 µM)	2.5 µg/mL (≈ 6.86 µM)
Cc1cc(Br)cn2c(CSCCc3ccccc3)cnc12	≥ 2 µg/mL	1.1 µg/mL (≈ 3.04 µM)	28 µg/mL (≈ 77.5 µM)	0.48 µg/mL (≈ 1.33 µM)	0.13 µg/mL (≈ 0.36 µM)	0.32 µg/mL (≈ 0.886 µM)
Cc1cc(-c2ccccc2)cn2c(CSCCc3ccccc3)cnc12	20 µg/mL	> 4 µg/mL	31 µg/mL (≈ 86.5 µM)	3.6 µg/mL (≈ 10 µM)	2.2 µg/mL (≈ 6.14 µM)	2 µg/mL (≈ 5.58 µM)
Cc1cc(-c2ccsc2)c2ncc(CSCCc3ccccc3)n2c1	100 µg/mL	8.6 µg/mL (≈ 23.6 µM)	> 50 µg/mL	8.9 µg/mL (≈ 24.4 µM)	2.5 µg/mL (≈ 6.86 µM)	2.5 µg/mL (≈ 6.86 µM)
Cc1cc(I)c2ncc(CSCCc3ccccc3)n2c1	≥ 4 µg/mL	2.6 µg/mL (≈ 6.37 µM)	> 50 µg/mL	2.6 µg/mL (≈ 6.37 µM)	1.8 µg/mL (≈ 4.41 µM)	> 0.8 µg/mL
COc1ccc(-c2cc(C)cn3c(CSCCc4ccccc4)cnc23)cc1	20 µg/mL	3.1 µg/mL (≈ 7.98 µM)	19.6 µg/mL (≈ 50.4 µM)	2 µg/mL (≈ 5.15 µM)	2.2 µg/mL (≈ 5.66 µM)	2.2 µg/mL (≈ 5.66 µM)
Cc1cc(-c2cccc(C#N)c2)cn2c(CSCCc3ccccc3)cnc12	> 100 µg/mL	81 µg/mL (≈ 211 µM)	> 50 µg/mL	> 100 µg/mL	2.5 µg/mL (≈ 6.52 µM)	2.2 µg/mL (≈ 5.74 µM)
Cc1cc(I)cn2c(CSCCc3ccccc3)cnc12	≥ 0.8 µg/mL	0.43 µg/mL (≈ 1.05 µM)	> 50 µg/mL	0.68 µg/mL (≈ 1.67 µM)	0.12 µg/mL (≈ 0.294 µM)	> 0.16 µg/mL
Cc1cc(-c2cccc(O)c2)c2ncc(CSCCc3ccccc3)n2c1	20 µg/mL	2.9 µg/mL (≈ 7.74 µM)	11.4 µg/mL (≈ 30.4 µM)	1.6 µg/mL (≈ 4.27 µM)	> 4 µg/mL	> 4 µg/mL
Cc1cc(-c2ccc(O)cc2)c2ncc(CSCCc3ccccc3)n2c1	20 µg/mL	2.7 µg/mL (≈ 7.21 µM)	13.7 µg/mL (≈ 36.6 µM)	1.7 µg/mL (≈ 4.54 µM)	2.2 µg/mL (≈ 5.87 µM)	2.2 µg/mL (≈ 5.87 µM)
COc1ccc(-c2cc(C)c3ncc(CSCCc4ccccc4)n3c2)cc1	20 µg/mL	> 4 µg/mL	25.8 µg/mL (≈ 66.4 µM)	2.4 µg/mL (≈ 6.18 µM)	2.2 µg/mL (≈ 5.66 µM)	3.1 µg/mL (≈ 7.98 µM)
Nc1nc2c(ncn2COCCO)c(=O)[nH]1 [ACYCLOVIR]	> 400 µg/mL		> 200 µg/mL			
O=c1[nH]c(=O)n([C@H]2C[C@H](O)[C@@H](CO)O2)cc1/C=C/Br [BRIVUDINE]	> 400 µg/mL	362 µg/mL (≈ 1090 µM)		0.0038 µg/mL (≈ 0.0114 µM)		
Nc1ccn(C[C@@H](CO)OCP(=O)(O)O)c(=O)n1.O.O [CIDOFOVIR]	≥ 100 µg/mL		47 µg/mL		0.12 µg/mL	0.1 µg/mL
Nc1nc2c(ncn2COC(CO)CO)c(=O)[nH]1 [GANCICLOVIR]	100 µg/mL		146 µg/mL (≈ 572 µM)			0.51 µg/mL (≈ 2 µM)
